MrgX1 allo act – positive allosteric modulators of MrgX1, primary screen, HEK293 cells, Fluo-4 calcium flux. Mas-related G-protein coupled receptor member X1 (Homo sapiens), Q96LB2. FDSS; active compounds read high. B-score at 10 µM. actives 0.63% (n = 310,000). AID 588675, 2011;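 active means plate-corrected calcium response at least 3 library SD above typical, normal starting fluorescence, not activating the receptor alone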;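 further: compound read alongside a low EC10 to EC30 dose of BAM8-22 agonist; peak minus trough fluorescence over baseline measured at the second addition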
Target sequence (Q96LB2 whole entry, looked up): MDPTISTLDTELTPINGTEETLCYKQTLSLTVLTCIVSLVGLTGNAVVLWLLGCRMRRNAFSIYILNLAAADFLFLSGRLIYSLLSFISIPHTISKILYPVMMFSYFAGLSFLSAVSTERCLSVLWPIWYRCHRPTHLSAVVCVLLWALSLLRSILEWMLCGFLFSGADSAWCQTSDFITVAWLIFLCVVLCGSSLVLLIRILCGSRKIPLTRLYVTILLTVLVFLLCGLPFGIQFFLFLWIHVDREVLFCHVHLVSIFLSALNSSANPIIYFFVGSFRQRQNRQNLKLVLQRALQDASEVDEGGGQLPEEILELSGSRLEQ
RGS4 pot – RGS4 potentiators or activators, primary screen, cell-based, HEK293 M3R inducible RGS4, calcium flux; B-score at 10 µM; AID 463111, 2010; carbachol calcium flux Fluo4; active compounds read low; actives 0.92% (n = 310,000);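 active means B-score of the integrated calcium signal more than 4 SD below the library mean, with starting fluorescence not abnormally high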;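 further: negative B-score means reduced calcium response which marks RGS4 activation or potentiation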
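Assay system: Inducible-RGS4 HEK293 cells carrying M3 receptor | Schedule: Compound preincubation 20 min at room temperature before agonist | Signal: Kinetic calcium fluorescence imaging with Fluo4-AM dye, 2 µM | Read-out basis: B score from integrated fluorescence ratio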
MrgX1 agonist – agonists of human MrgX1 receptor, primary screen, HEK293 cells, Fluo-4 calcium flux; Fluo-4 calcium fluorescence, agonist mode; active compounds read high; Mas-related G-protein coupled receptor member X1 (Homo sapiens), Q96LB2; B-score at 10 µM; actives 0.44% (n = 310,000);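 active means calcium response B-score plate-corrected fluorescence ratio at least 3 library SD, with starting fluorescence B-score inside 5 SD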
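System: HEK293 cells stably expressing human MrgX1 receptor; Dosing: test compound in the initial addition of three; Schedule: overnight plating, then 30 min 37 °C plus 30 min room-temperature dye loading; Detection: kinetic calcium dye fluorescence, Fluo-4 NW; Controls: per-plate positive and negative controls for Z′ factor.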
RGS4 inh – RGS4 inhibitors, primary screen, cell-based, HEK293 M3R inducible RGS4, calcium flux; B-score at 10 µM; Regulator of G-protein signaling 4 (Homo sapiens), P49798; AID 463165, 2010; actives 0.45% (n = 310,000); Fluo-4 calcium flux; active compounds read high; triggered by carbachol at its EC20;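 active means B-score, a plate-corrected calcium signal, over three deviations above library mean, with baseline fluorescence within five deviations of library mean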;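 further: RGS4 expression induced by doxycycline in cells with stable M3 receptor; B-score is computed from the integrated fluorescence ratio over baseline after carbachol; higher B-score means a larger calcium signal and so more RGS4 inhibition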
Target sequence (P49798 whole entry, looked up): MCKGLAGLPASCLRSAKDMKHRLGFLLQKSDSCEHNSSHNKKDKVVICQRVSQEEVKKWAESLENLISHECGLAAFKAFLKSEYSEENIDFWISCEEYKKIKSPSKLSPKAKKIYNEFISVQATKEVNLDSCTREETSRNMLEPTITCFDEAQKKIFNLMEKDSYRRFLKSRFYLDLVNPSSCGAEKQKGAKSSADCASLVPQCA
MrgX1 antag – antagonists of human MrgX1 receptor, primary screen, HEK293 cells, Fluo-4 calcium flux; actives 1.3% (n = 310,000); B-score at 10 µM; BAM8-22 antagonism; active compounds read low;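 active means calcium-response B-score plate-corrected more than 3 library SD below zero, starting fluorescence within 5 deviations, no agonist response on first addition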;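 further: peak minus trough fluorescence over baseline after final BAM8-22 challenge near maximal dose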
MrgX1 allo conf – MrgX1 positive allosteric modulators, duplicate retest, confirmation, HEK293 cells, Fluo-4 calcium flux; shares compounds with MrgX1 allo act; Fluo-4 calcium fluorescence, FDSS; activation (ratio percentage), % at 10 µM; actives 13% (n = 1,200); AID 602413, 2012;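 active means ratio at least 3 SD above the weak peptide control, stable starting fluorescence, no direct agonism earlier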;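 further: compound followed by low BAM8-22 agonist challenge near EC20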
HEK293 Ca flux – nonspecific calcium signal in parental HEK293, confirmation, counter-screen for MrgX1 antagonist project, parental HEK293 cells, Fluo-4 calcium flux; shares compounds with MrgX1 antag; Fluo-4 calcium fluorescence, FDSS; fluorescence ratio F(max-min)/F0 at 10 µM; actives 2% (n = 4,000);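 active means duplicate-averaged calcium fluorescence ratio at least three times the standard deviation of buffer wells, a nonspecific response in parental cells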
HEK293 Ca counter – calcium response in parental HEK293 cells, primary screen, counter-screen for MrgX1 allosteric activator project, cell-based, Fluo-4 calcium flux, duplicate; shares compounds with MrgX1 antag; Fluo-4 fluorescence ratio; active compounds read high; fluorescence ratio F(max-min)/F0 at 10 µM; actives 0.4% (n = 4,000); AID 624114, 2012;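 active means calcium fluorescence ratio, averaged over duplicates, at least 3 SD of the buffer-well ratio, meaning a nonspecific response in receptor-free cells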;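 further: untransfected parental HEK293 lacking MrgX1 used as counterscreen for MrgX1 allosteric activators; fluorescence change taken during the second addition on a kinetic imager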
HEK293 Ca cntr2 – calcium response in parental HEK293 cells, primary screen, counter-screen for MrgX1 agonist project, cell-based, Fluo-4 calcium flux, duplicate, agonist mode; shares compounds with MrgX1 antag; Fluo-4 calcium fluorescence (FDSS); active compounds read high; fluorescence ratio F(max-min)/F0 at 10 µM; actives 8.7% (n = 4,000); AID 624115, 2012;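 active means calcium fluorescence ratio at least three times the spread of buffer wells, meaning a non-specific response in parental cells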
Large screens that a line does not name were inactive (follow-up assays come after a bar, where shown). An excerpt weighted towards active compounds, which were near 3.5% of everything screened.

Cc1ccc(C(=O)N2CCCC(CCC(=O)N3CCN(c4ccccn4)CC3)C2)cc1C (centres undefined)	MrgX1 allo act 7.8 | MrgX1 allo conf inactive | HEK293 Ca flux inactive | HEK293 Ca counter inactive | HEK293 Ca cntr2 inactive
Cc1cccc(/C=C2/Sc3ccc(C(=O)N4CCOCC4)cc3NC2=O)c1	MrgX1 allo act 23.3 | MrgX1 allo conf inactive | HEK293 Ca flux inactive | HEK293 Ca counter inactive | HEK293 Ca cntr2 inactive
COc1ccc(C(=O)C2CCN(CC(=O)Nc3ccc(OC)cc3OC)CC2)cc1	MrgX1 allo act 7.5 | MrgX1 allo conf inactive | HEK293 Ca flux inactive | HEK293 Ca counter inactive | HEK293 Ca cntr2 inactive
Cc1ccn2c(Nc3ccccc3C)c(-c3ccccn3)nc2c1	MrgX1 allo act 9.14 | MrgX1 allo conf inactive | HEK293 Ca flux inactive | HEK293 Ca counter inactive | HEK293 Ca cntr2 inactive
O=C(CN1CCC(O)(c2cccc(F)c2)CC1)NCCc1c[nH]c2ccccc12	MrgX1 allo act 7.64 | MrgX1 allo conf inactive | HEK293 Ca flux inactive | HEK293 Ca counter inactive | HEK293 Ca cntr2 inactive
CCC(C)NC(=O)c1ccc(CNS(=O)(=O)c2ccc3c(c2)C(C)(C)C(=O)N3C)cc1 (centres undefined)	none
Cc1ccccc1C(=O)OC1CCN(C)CC1	none
COc1ccc(S(=O)Cc2ccc(C(=O)NCc3cccc(OC)c3)o2)cc1 (centres undefined)	none
COc1cccc(-c2ccc(C#N)c(=O)[nH]2)c1	none
CC(C)n1c(CN(C)Cc2ccccc2)nc2c1c(=O)n(C)c(=O)n2C	MrgX1 allo act 7.8 | MrgX1 allo conf 13% | HEK293 Ca flux inactive | HEK293 Ca counter inactive | HEK293 Ca cntr2 inactive
Cc1n[nH]c(C)c1S(=O)(=O)N1CCc2ccccc2C1	MrgX1 allo act 8.39 | MrgX1 allo conf inactive | HEK293 Ca flux inactive | HEK293 Ca counter inactive | HEK293 Ca cntr2 inactive
CN(C)C(=O)c1ccc(NC(=O)COC(=O)c2cc(S(=O)(=O)N(C)C)ccc2N2CCCC2)cc1	none
COC(=O)c1ccccc1NC(=O)NC1CCC(C)CC1 (centres undefined)	none
O=C(c1ccncc1)c1ccc(N2CCN(C3CC(=O)N(Cc4cccs4)C3=O)CC2)cc1 (centres undefined)	MrgX1 allo act 6.9 | MrgX1 allo conf inactive | HEK293 Ca flux inactive | HEK293 Ca counter inactive | HEK293 Ca cntr2 inactive
Cc1ccc(-n2cnc3cc(NCc4cccs4)ccc32)cc1	MrgX1 allo act 9.83 | MrgX1 allo conf inactive | HEK293 Ca flux inactive | HEK293 Ca counter inactive | HEK293 Ca cntr2 inactive
CCN(CC(=O)Nc1c(F)cccc1F)C(=O)c1ccc(C(F)(F)F)cc1	MrgX1 allo act 8.1 | MrgX1 allo conf inactive | HEK293 Ca flux inactive | HEK293 Ca counter inactive | HEK293 Ca cntr2 inactive
O=C(O)c1cccc(N2C(=O)c3ccc4c5c(ccc(c35)C2=O)C(=O)N(c2cccc(C(=O)O)c2)C4=O)c1	MrgX1 allo act 6.99 | MrgX1 allo conf inactive | HEK293 Ca flux inactive | HEK293 Ca counter inactive | HEK293 Ca cntr2 inactive
Cc1cc(N2CCN(C)CC2)nc2ccc(NC(=S)N3CCC4(CC3)OCCO4)cc12	MrgX1 allo act 7.4 | MrgX1 allo conf inactive | HEK293 Ca flux inactive | HEK293 Ca counter inactive | HEK293 Ca cntr2 inactive
CCC1(Cc2ccccc2)NC(=O)c2ccccc2O1 (centres undefined)	MrgX1 allo act 12.4 | MrgX1 allo conf inactive | HEK293 Ca flux inactive | HEK293 Ca counter inactive | HEK293 Ca cntr2 inactive
O=C(O)C1CC1C(=O)Nc1cc(F)ccc1F (centres undefined)	none
NC(=O)c1c(NC(=O)C2c3ccccc3Oc3ccccc32)sc2c1CCCCC2	MrgX1 allo act 13 | MrgX1 allo conf inactive | HEK293 Ca flux inactive | HEK293 Ca counter inactive | HEK293 Ca cntr2 inactive
CC1Nc2ncnc(N3CCc4ccccc4C3)c2N(Cc2ccc(Cl)cc2)C1=O (centres undefined)	none
Nc1ccccc1C(=O)NC12CC3CC(CC(C3)C1)C2	MrgX1 allo act 10 | MrgX1 allo conf inactive | HEK293 Ca flux inactive | HEK293 Ca counter inactive | HEK293 Ca cntr2 inactive
O=C(O)COCC(=O)Nc1ccc2c(c1)ncn2CCc1ccccc1	none
Cc1ccc(NC(=S)N(CCN(C)C)C(C)c2cccnc2)c(C)c1 (centres undefined)	none
COc1ccc(OC)c(NC(=O)Cc2coc3ccc(C)cc23)c1	none
Cc1cccc(NC(=O)/C(C#N)=C/c2ccccc2O)n1	none (no result: MrgX1 allo act, MrgX1 agonist, MrgX1 antag)
Clc1ccccc1Nc1nnc(-c2ccncc2)s1	MrgX1 allo act 9.6 | MrgX1 allo conf inactive | HEK293 Ca flux inactive | HEK293 Ca counter inactive | HEK293 Ca cntr2 inactive
COc1ccc(C(C)C)cc1S(=O)(=O)N1CCN(c2ccccc2)CC1	MrgX1 allo act 15.5 | MrgX1 allo conf inactive | HEK293 Ca flux inactive | HEK293 Ca counter inactive | HEK293 Ca cntr2 inactive
COc1ccc(CC(=O)Nc2ccccc2N2CCOCC2)cc1OC	none
CC(C)(C)c1cc(C(=O)NNC(=O)Nc2cccc(Cl)c2)n(Cc2ccccc2)n1	none
CCN(CC)S(=O)(=O)c1cccc(NC(=O)COC(=O)C2CC3C=CC2C3)c1 (centres undefined)	MrgX1 allo act 6.52 | MrgX1 allo conf inactive | HEK293 Ca flux inactive | HEK293 Ca counter inactive | HEK293 Ca cntr2 inactive
CCC(=O)Nc1c(C(=O)N2CCN(c3ccccn3)CC2)cnn1-c1ccc(Cl)cc1	none
CC1CC(C)CN(CC(=O)N2CCc3[nH]c4ccccc4c3C2)C1 (centres undefined)	none
CC1CCN(CCCCOc2ccc(Cl)cc2)CC1	none
O=C(NC(O)C(=O)c1ccccc1)c1cccs1 (centres undefined)	none
O=C(Nc1cccnc1Cl)c1ccc(Cl)cc1	none

Screening results deposited in PubChem BioAssay by Johns Hopkins Ion Channel Center.
